Key:
[1] = Drug hydrolysis in Wistar rat jejunal S9 fraction assessed as rate of hydrolysis per mg protein; format: ADME, Jejunum
Method in brief: (§1)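 Duodenal or jejunal mucosa from fasted rats homogenized in 50 mM HEPES (pH 7.4) with 1.15% KCl; S9 is the 9000 g supernatant. S9 pre-incubated 5 min at 37°C, then drug added at 10–500 µM final (1% DMSO). Run for 20 min, stopped with acetonitrile, temocaprilat formed measured by HPLC. Km and Vmax from Michaelis–Menten nonlinear fit. Inhibitor (1 mM BNPP) pre-incubated 5 min. Results as % of control.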

Jejunum [2] = experiment: Intracellular drug level in Wistar rat jejunum pre-perfused with 400 uM CES inhibitor BNPP at 100 uM at pH 5.4 by in-situ single-pass perfusion method; format: ADME, tissue-based; settings: in vivo, pH 5.4, 100 µM
Method in brief: (§2)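 Same in situ jejunal single-pass perfusion, with carboxylesterase blocked by pre-perfusing the lumen with 400 µM BNPP for 40 min. Then 100 µM drug in luminal phosphate buffer (pH 5.4 or 6.4) at 0.2 ml/min. Vascular Krebs–Henseleit (pH 7.4) at 2.5 ml/min. Luminal, vascular and tissue levels measured by HPLC. Rates are luminal disappearance and appearance in lumen or mesenteric vein. Mean ± S.D., n = 3.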

Jejunum [3] = experiment: Drug uptake in Wistar rat jejunum pre-perfused with 400 uM CES inhibitor BNPP assessed as rate of drug disappearance at 100 uM at pH 5.4 by in-situ single-pass perfusion method; format: ADME, tissue-based; settings: in vivo, pH 5.4, 100 µM; method in brief: as §2
Jejunum [4] = experiment: Intracellular drug level in Wistar rat jejunum treated with Temocaprilat at 100 uM at pH 7.4 by in-situ single-pass perfusion method; format: ADME, tissue-based; settings: in vivo, pH 7.4, 100 µM
Jejunum [5] = experiment: Apparent hydrolytic clearance in Wistar rat jejunum at 100 uM at pH 5.4 by in-situ single-pass perfusion method; format: ADME, tissue-based; settings: in vivo, pH 5.4, 100 µM
Method in brief: (§3)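 Rats fasted 18–24 h, anesthetized with intraperitoneal pentobarbital. Isolated cannulated jejunal segment kept at 37°C in Krebs–Henseleit buffer with 3% BSA and 10 mM glucose. Vascular perfusion with Krebs–Henseleit (pH 7.4) at 2.5 ml/min. Lumen perfused at 0.2 ml/min with phosphate buffer (pH 5.4, 6.4 or 7.4) containing 100 µM drug plus FD-4. Luminal and vascular samples assayed by HPLC (UV 258 nm). Parameters normalized to 10 cm intestine. Mean ± S.D., n = 3–6.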

Jejunum [6] = experiment: Intracellular drug level in Wistar rat jejunum assessed as temocaprilat level pre-perfused with 400 uM CES inhibitor BNPP at 100 uM at pH 6.4 by in-situ single-pass perfusion method; format: ADME, tissue-based; settings: in vivo, pH 6.4, 100 µM; method in brief: as §2
[7] = Drug hydrolysis in Wistar rat jejunal S9 fraction; format: ADME, Jejunum; method in brief: as §1
Jejunum [8] = experiment: Intracellular drug level in Wistar rat jejunum at 100 uM at pH 5.4 by in-situ single-pass perfusion method; format: ADME, tissue-based; settings: in vivo; method in brief: as §3
Jejunum [9] = experiment: Apparent absorption clearance in Wistar rat jejunum at 100 uM at pH 5.4 by in-situ single-pass perfusion method; format: ADME, tissue-based; settings: in vivo, pH 5.4, 100 µM; method in brief: as §3
Jejunum [10] = experiment: Drug uptake in Wistar rat jejunum pre-perfused with 400 uM CES inhibitor BNPP assessed as rate of temocaprilat disappearance at 100 uM at pH 5.4 by in-situ single-pass perfusion method; format: ADME, tissue-based; settings: in vivo, pH 5.4, 100 µM; method in brief: as §2
Jejunum [11] = experiment: Apparent absorption clearance in Wistar rat jejunum pre-perfused with 400 uM CES inhibitor BNPP at 100 uM at pH 6.4 by in-situ single-pass perfusion method; format: ADME; settings: in vivo, pH 6.4, 100 µM; method in brief: as §2
[12] = Ratio of Vmax to Km for drug jejunal in Wistar rat jejunal S9 fraction assessed per mg protein
[13] = Drug hydrolysis in intact Wistar rat jejunal S9 fraction at 500 uM assessed per mg protein in presence of 1000 uM CES inhibitor BNPP; format: ADME, Jejunum; settings: s9, 500 µM
Method in brief: (§4)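 Jejunal mucosal homogenate or S9 (HEPES pH 7.4/KCl) taken from intact jejunum, or after 40 min perfusion with or without 400 µM BNPP. Protein at 400 µg/ml incubated at 37°C with 500 µM drug. Added BNPP (100 or 1000 µM) pre-incubated 5 min. Temocaprilat formed measured by HPLC and given as nmol/min/mg protein and % of control. Mean ± S.D., n = 4.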

Jejunum [14] = experiment: Drug hydrolysis in intact Wistar rat jejunum mucosal homogenate at 500 uM assessed per mg protein in presence of 1000 uM CES inhibitor BNPP; format: ADME, tissue-based; settings: tissue homogenate; method in brief: as §4
[15] = Permeability in Wistar rat jejunum at 100 uM at pH 6.4 by in-situ single-pass perfusion method; format: ADME, tissue-based; settings: other: in-situ single-pass perfusion of the jejunum, read-out: Peff (converted)
Method in brief: (§5)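 Rats fasted 18–24 h and anesthetized with intraperitoneal pentobarbital. Jejunal loop perfused at 0.2 ml/min with phosphate buffer (pH 5.4, 6.4 or 7.4) containing 100 μM drug and FD-4 (0.1 mg/ml). Vascular perfusate was Krebs–Henseleit bicarbonate buffer (pH 7.4) at 2.5 ml/min, segment kept at 37°C. Drug and metabolite measured by HPLC (UV 258 nm). Peff normalized to 10 cm intestine; mean ± S.D., n = 3–6.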

Jejunum [16] = experiment: Intracellular drug level in Wistar rat jejunum at 100 uM at pH 7.4 by in-situ single-pass perfusion method; format: ADME, tissue-based; settings: in vivo, pH 7.4, 100 µM; method in brief: as §3
Jejunum [17] = experiment: Apparent absorption clearance in Wistar rat jejunum at 100 uM at pH 6.4 by in-situ single-pass perfusion method; format: ADME, tissue-based; settings: in vivo; method in brief: as §3
Jejunum [18] = experiment: Intracellular drug level in Wistar rat jejunum assessed as temocaprilat level pre-perfused with 400 uM CES inhibitor BNPP at 100 uM at pH 5.4 by in-situ single-pass perfusion method; format: ADME, tissue-based; settings: in vivo, pH 5.4, 100 µM; method in brief: as §2
[19] = Ratio of Vmax to Km for drug hydrolysis in Wistar rat duodenal S9 fraction assessed per mg protein; format: ADME, Duodenum
Method in brief: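 Duodenal or jejunal mucosal S9 (9000 g supernatant) in 50 mM HEPES pH 7.4, pre-incubated 5 min at 37°C. Substrate added at 10–500 µM final in 1% DMSO and incubated 20 min; stopped with acetonitrile. Temocaprilat formation measured by HPLC. Km and Vmax from nonlinear Michaelis–Menten fit; intrinsic clearance as Vmax/Km; mean ± S.D.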

Jejunum [20] = experiment: Apparent hydrolytic clearance in Wistar rat jejunum pre-perfused with 400 uM CES inhibitor BNPP at 100 uM at pH 5.4 by in-situ single-pass perfusion method; format: ADME, tissue-based; settings: in vivo, pH 5.4, 100 µM; method in brief: as §2
[21] = Permeability in Wistar rat jejunum at 100 uM at pH 5.4 by in-situ single-pass perfusion method; format: ADME, tissue-based; settings: other: in-situ single-pass perfusion of the jejunum, read-out: Peff (converted); method in brief: as §5
[22] = Drug hydrolysis in intact Wistar rat jejunal S9 fraction at 500 uM assessed per mg protein in presence of 100 uM CES inhibitor BNPP; format: ADME, Jejunum; settings: s9, 500 µM; method in brief: as §4
[23] = Drug hydrolysis in Wistar rat duodenal S9 fraction assessed as rate of hydrolysis per mg protein; format: ADME, Duodenum; method in brief: as §1
Jejunum [24] = experiment: Drug uptake in Wistar rat jejunum pre-perfused with 400 uM CES inhibitor BNPP assessed as rate of temocaprilat appearance at 100 uM at pH 6.4 by in-situ single-pass perfusion method; format: ADME; settings: in vivo, pH 6.4, 100 µM; method in brief: as §2
[25] = Drug hydrolysis in Wistar rat duodenal S9 fraction in presence of 1 mM CES inhibitor BNPP; format: ADME, Duodenum; method in brief: as §1
[26] = Permeability in Wistar rat jejunum pre-perfused with 400 uM CES inhibitor BNPP at 100 uM at pH 6.4 by in-situ single-pass perfusion method; format: ADME, tissue-based; settings: other: in-situ single-pass perfusion of the jejunum, pH 6.4, with BNPP (CES inhibitor) 400 uM, read-out: Peff (converted)
Method in brief: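 Fasted, pentobarbital-anesthetized rats. Jejunum pre-perfused with BNPP (400 µM) for 40 min to inhibit CES. Lumen then perfused at 0.2 ml/min with 100 μM drug in phosphate buffer (pH 5.4 or 6.4). Vascular side received Krebs–Henseleit buffer (pH 7.4) at 2.5 ml/min. Luminal drug quantified by HPLC; Peff normalized to 10 cm segment; mean ± S.D., n = 3.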

[27] = Drug hydrolysis in intact Wistar rat jejunal S9 fraction at 500 uM assessed per mg protein; format: ADME, Jejunum; settings: s9, 500 µM; method in brief: as §4

Vmax [1]: 5.11 nmol/min/mg
Drug uptake (Jejunum [2]): 20.6 nmol/g
CL (Jejunum [3]): 2.98 nmol/min
Drug uptake (Jejunum [4]): 17.6 nmol/g
CL (Jejunum [5]): 34.4 µL/min
Drug uptake (Jejunum [6]): 14.6 nmol/g
Km [7]: 47.3 µM
Drug uptake (Jejunum [8]): 5.46 nmol/g
CL(app) (Jejunum [9]): 3.59 µL/min
CL (Jejunum [10]): 1.01 nmol/min
CL(app) (Jejunum [11]): 7.64 µL/min
Vmax/Km [12]: 108 µL/min
Drug degradation [13]: 0.488 nmol/min
Drug degradation (Jejunum [14]): 1.97 nmol/min
Papp at 100 µM [15]: 57.2 ×10⁻⁶ cm/s
Drug uptake (Jejunum [16]): 1.02 nmol/g
CL(app) (Jejunum [17]): 1.59 µL/min
Drug uptake (Jejunum [18]): 17 nmol/g
Vmax/Km [19]: 109 µL/min
CL (Jejunum [20]): 24.9 µL/min
Papp at 100 µM [21]: 76 ×10⁻⁶ cm/s
Drug degradation [22]: 1.13 nmol/min
Vmax [23]: 5.2 nmol/min/mg
CL (Jejunum [24]): 0.604 nmol/min
Stability [25]: Stable
Papp at 100 µM [26]: 38.7 ×10⁻⁶ cm/s
Drug degradation [27]: 4.46 nmol/min
SMILES: CCOC(=O)[C@H](CCc1ccccc1)N[C@H]1CS[C@H](c2cccs2)CN(CC(=O)O)C1=O [TEMOCAPRIL]

— ChEMBL document CHEMBL3526140, “Prediction of human intestinal absorption of the prodrug temocapril by in situ single-pass perfusion using rat intestine with modified hydrolase activity” (Drug Metab Dispos, 2011)
